This passage reports Block and Uptake results from ChEMBL document CHEMBL1132631, “Comparison of four 64Cu-labeled somatostatin analogues in vitro and in a tumor-bearing rat model: evaluation of new derivatives for positron emission tomography imaging and targeted radiotherapy” (J Med Chem, 1999).

The species named for assay [1] is Rattus norvegicus. Description: The percent block of uptake of [64Cu]-TETA-Y3-TATE in somatostatin-rich tissues by a co-injection of compound. Type of assay: functional. In short, it runs like this:
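In CA20948 tumor-bearing Lewis rats, [⁶⁴Cu]TETA-Y3-TATE (5.4 μCi, 5 ng) was given i.v. by tail vein, either alone or co-injected with 150 μg of unlabeled competing peptide. All groups were killed at 1 h. Tissues were excised, weighed and γ-counted, with decay correction, to give %ID/g.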

The species entered for assay [2] is Rattus norvegicus. Description: The pancreatic uptake of [64Cu]-TETA-Y3-TATE in somatostatin-rich (ID/g) tissues by a co-injection of compound at 1 h.

Where only a bound is given, the exact number is not on record here.

Regarding `C[C@H](O)[C@H](NC(=O)[C@H]1CSSC[C@H](NC(=O)[C@H](N)Cc2ccccc2)C(=O)N[C@@H](Cc2ccc(O)cc2)C(=O)N[C@@H](Cc2c[nH]c3ccccc23)C(=O)N[C@@H](CCCCN)C(=O)N[C@H]([C@H](C)O)C(=O)N1)C(=O)O`, the Block in the assay filed under Rattus norvegicus [1] was above 90%. In the assay listed under Rattus norvegicus [2], the Uptake was 0.15 %ID/g.
